Results from PMC4567957 (Bioorganic & medicinal chemistry letters, 2015).
Entries after “also recorded” stand apart in the source; their conditions may differ. Starred links: 1 amine or outer side, 2 acyl side, 3 side chain; linkers in the order of their positions; H or OH if unused. Positions of bridges follow the written chain, without caps; N, C: chain ends. Non-standard residues stand in square brackets, D forms with d. Residues, ends and D or L forms follow the SMILES beside them. *: point of attachment. CH2CONHCH2CH2NHCOCH2 = O=C(C[*:1])NCCNC(=O)C[*:2]; Propanoyl(3,3-Ph2) = O=C(CC(c1ccccc1)c1ccccc1)*; Pyridine(2,6-diCH2) = c1cc(C[*:1])nc(C[*:2])c1; X2 = O=C(CC(c1ccccc1)(c1ccccc1)c1ccccc1)*; Dip = N[C@H](C(=O)O)C(c1ccccc1)c1ccccc1; X1 = CCCCCCCCCCCCCCCC(=O)NCCOCCOCCN*; mXylylene = c1cc(C[*:1])cc(C[*:2])c1; oXylylene = c1ccc(C[*:2])c(C[*:1])c1; NH(CH2CH2O)2CH2CH2NH2 = NCCOCCOCCN*; pXylylene = c1cc(C[*:2])ccc1C[*:1]; Mpa = O=C(O)CCS

Tests used:
[1] = Plasma stability in freshly prepared mouse plasma; format: in vitro ADME; details: 25 μM, 37 °C
Method in brief: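 Test compound, from a 10 mM DMSO stock, spiked into freshly prepared mouse plasma (final 25 μM) and incubated at 37 °C. Aliquots taken at set time points were quenched in DMSO/acetonitrile (1:1) with 0.1% TFA and centrifuged (13000 rpm, 10 min). Supernatants were analysed by triple-quadrupole LC/MS against a peptide internal standard to follow remaining intact peptide over time.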

human ferroportin-GFP = biological target: T1, human ferroportin-GFP (Homo sapiens, UniProt Q9NP59); assay: In vitro ferroportin; format: cell-based; details: for bioactivity in Fpn degradation assay (in words): result in words, see Table 1; for times less active than mHS5: versus mHS5
T1 sequence (Q9NP59 1-571): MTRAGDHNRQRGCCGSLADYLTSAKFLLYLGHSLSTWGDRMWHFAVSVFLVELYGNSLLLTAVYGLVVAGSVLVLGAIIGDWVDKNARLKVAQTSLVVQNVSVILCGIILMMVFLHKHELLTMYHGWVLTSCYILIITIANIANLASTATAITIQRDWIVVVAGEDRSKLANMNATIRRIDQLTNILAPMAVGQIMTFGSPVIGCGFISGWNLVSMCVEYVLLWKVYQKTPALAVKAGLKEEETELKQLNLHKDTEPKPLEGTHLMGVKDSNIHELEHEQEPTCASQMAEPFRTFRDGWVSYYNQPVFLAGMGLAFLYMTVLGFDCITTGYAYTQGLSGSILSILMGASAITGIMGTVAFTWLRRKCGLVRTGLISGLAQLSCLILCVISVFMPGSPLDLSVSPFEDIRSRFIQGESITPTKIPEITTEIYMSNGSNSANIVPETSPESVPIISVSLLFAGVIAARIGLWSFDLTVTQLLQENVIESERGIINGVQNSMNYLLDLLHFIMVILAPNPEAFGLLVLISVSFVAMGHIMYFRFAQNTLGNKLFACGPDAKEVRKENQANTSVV

C57BL/6 mice = format: in vivo, mouse; details: subcutaneous, 50–200 nmoles, 24h post-injection

Compound: CC(=O)N[C@@H](CS)C(=O)N[C@@H](Cc1ccccc1)C(=O)N1CCC[C@H]1C(=O)N[C@@H](CCCNC(=N)N)C(=O)N[C@@H](CS)C(=O)N[C@@H](CCCNC(=N)N)C(=O)N[C@@H](Cc1ccccc1)C(=O)N[C@@H](CS)C(N)=O [mHS1] (Ac-CFPRCRFC-NH2; N-terminus and C-terminus assumed)
- time within which degraded in plasma [1]: ≤ 6 h
- EC50 (human ferroportin-GFP): > 600 nM

Compound: CC(=O)N[C@H]1CSCC(=O)NCCNC(=O)CSC[C@@H](C(N)=O)NC(=O)[C@H](Cc2ccccc2)NC(=O)[C@H](CCCNC(=N)N)NC(=O)[C@H](CS)NC(=O)[C@H](CCCNC(=N)N)NC(=O)[C@@H]2CCCN2C(=O)[C@H](Cc2ccccc2)NC1=O [mHS2] (Ac-CFPRCRFC-NH2; linker 1-8 via CH2CONHCH2CH2NHCOCH2; N-terminus and C-terminus assumed)
- bioactivity in Fpn degradation assay (in words) (human ferroportin-GFP): inactive

Compound: CC(=O)N[C@H]1CSCc2ccc(cc2)CSC[C@@H](C(N)=O)NC(=O)[C@H](Cc2ccccc2)NC(=O)[C@H](CCCNC(=N)N)NC(=O)[C@H](CS)NC(=O)[C@H](CCCNC(=N)N)NC(=O)[C@@H]2CCCN2C(=O)[C@H](Cc2ccccc2)NC1=O [mHS4] (Ac-CFPRCRFC-NH2; linker 1-8 via pXylylene (inferred))
- times less active than mHS5 (human ferroportin-GFP): approximately 2 times

Compound: CC(=O)N[C@H]1CSCc2ccccc2CSC[C@@H](C(N)=O)NC(=O)[C@H](Cc2ccccc2)NC(=O)[C@H](CCCNC(=N)N)NC(=O)[C@H](CS)NC(=O)[C@H](CCCNC(=N)N)NC(=O)[C@@H]2CCCN2C(=O)[C@H](Cc2ccccc2)NC1=O [mHS6] (Ac-CFPRCRFC-NH2; linker 1-8 via oXylylene; N-terminus and C-terminus assumed)
- times less active than mHS5 (human ferroportin-GFP): approximately 2 times

Compound: CC(=O)N[C@H]1CSCc2cccc(n2)CSC[C@@H](C(N)=O)NC(=O)[C@H](Cc2ccccc2)NC(=O)[C@H](CCCNC(=N)N)NC(=O)[C@H](CS)NC(=O)[C@H](CCCNC(=N)N)NC(=O)[C@@H]2CCCN2C(=O)[C@H](Cc2ccccc2)NC1=O [mHS7] (Ac-CFPRCRFC-NH2; linker 1-8 via Pyridine(2,6-diCH2); N-terminus and C-terminus assumed)
- bioactivity in Fpn degradation assay (in words) (human ferroportin-GFP): inactive

Compound: CC(=O)N[C@H]1CSCc2cccc(c2)CSC[C@@H](C(N)=O)NC(=O)[C@H](Cc2ccccc2)NC(=O)[C@H](CCCNC(=N)N)NC(=O)[C@H](CS)NC(=O)[C@H](CCCNC(=N)N)NC(=O)[C@@H]2CCCN2C(=O)[C@H](C(c2ccccc2)c2ccccc2)NC1=O [mHS15] (Ac-C[Dip]PRCRFC-NH2; linker 1-8 via mXylylene; N-terminus and C-terminus assumed)
- increase in potency (4Phe→Dpa) (human ferroportin-GFP; mHS5 versus mHS15): 5 ×

Compound: CCCCCCCCCCCCCCCCNC(=O)CN(CC(N)=O)C(=O)CCCCCNC(=O)[C@@H]1CSCc2cccc(c2)CSC[C@H](NC(C)=O)C(=O)N[C@@H](C(c2ccccc2)c2ccccc2)C(=O)N2CCC[C@H]2C(=O)N[C@@H](CCCNC(=N)N)C(=O)N[C@@H](CS)C(=O)N[C@@H](CCCNC(=N)N)C(=O)N[C@@H](Cc2ccccc2)C(=O)N1 [mHS17]
- in vivo activity (decrease in serum iron) (C57BL/6 mice): no desired biological effect; also recorded: no in vivo potency

Compound: N=C(N)NCCC[C@@H]1NC(=O)[C@@H](NC(=O)CC(c2ccccc2)(c2ccccc2)c2ccccc2)CSCc2cccc(c2)CSC[C@@H](C(N)=O)NC(=O)[C@H](Cc2ccccc2)NC(=O)[C@H](CCCNC(=N)N)NC(=O)[C@H](CS)NC1=O [mHS19] (X2-CRCRFC-NH2; linker 1-6 via mXylylene; C-terminus assumed)
- EC50 (human ferroportin-GFP): ~100 nM
- fold less potent than mHS15 (human ferroportin-GFP; versus mHS15): approximately 2 ×

Compound: N=C(N)NCCC[C@@H]1NC(=O)[C@H](CS)NC(=O)[C@H](CCCNC(=N)N)NC(=O)[C@@H]2CCCN2C(=O)[C@H](C(c2ccccc2)c2ccccc2)NC(=O)CCSCc2cccc(c2)CSC[C@@H](C(=O)NCCOCCOCCN)NC(=O)[C@H](Cc2ccccc2)NC1=O [mHS23] ([Mpa][Dip]PRCRFC-{NH(CH2CH2O)2CH2CH2NH2}; linker 1-8 via mXylylene (inferred))
- times more active than mHS22 (human ferroportin-GFP; versus AcNH-containing mHS22): approximately 2 times

Compound: CCCCCCCCCCCCCCCC(=O)NCCOCCOCCNC(=O)[C@@H]1CSCc2cccc(c2)CSC[C@H](NC(=O)CC(c2ccccc2)c2ccccc2)C(=O)N[C@@H](CCCNC(=N)N)C(=O)N[C@@H](CS)C(=O)N[C@@H](CCCNC(=N)N)C(=O)N[C@@H](Cc2ccccc2)C(=O)N1 [mHS26] ({Propanoyl(3,3-Ph2)}-CRCRFC-X1; linker 1-6 via mXylylene; N-terminus and C-terminus assumed)
- plasma stability compared with PR73 [1]: slightly more resistant to plasma driven degradation
- fold less potent than parental minihepcidin PR73 (human ferroportin-GFP; ratio of EC50 versus PR73): 12.5 ×
- in vivo activity (decrease in serum iron) (C57BL/6 mice): no desired biological effect; also recorded: no in vivo potency
